Reference: PubChem BioAssay
Records with an inconclusive call do not appear. Active and inactive are the calls of the source.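 Rule for the calls, unless noted: active = viability at or below 27.92% in each of two runs, the all-compound median minus 4 SD; inconclusive = no clear call, values can overlap the other calls; inactive = the rest.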

Assays:
[1] = OD615 S. cerevisiae growth inhibition, permissive medium, pilot counter-assay, permissive growth control for S. cerevisiae lifespan shortening project (AID 705;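 active = growth inhibition above 25% in both replicates, a cutoff set 3 SD above the mean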); conditions: OD615, 24 h, at 10 µM, hits give high values
Procedure, shortened: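 Test system: Saccharomyces cerevisiae strain carrying genetically modified DeaD replicative-lifespan system; buffer or medium: SC raffinose/galactose permissive medium; dosing: one dose 10 µM, DMSO 0.25% final; times: 24 h exposure, 30 °C; measured by: OD at 615 nm; read-out basis: growth inhibition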

[2] = Restrictive medium S. cerevisiae growth inhibition, OD615, pilot screen of yeast lifespan reduction project, restrictive growth control (AID 706;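 active = growth inhibition above a set limit, 3 SD over mean compound inhibition, in both replicates, cut at about 43% in these data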;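 note: modified DeaD lifespan yeast strain shifted to restrictive glucose medium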); conditions: OD615, 48 h, at 10 µM, hits give high values
Procedure, shortened: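 material = engineered S. cerevisiae DeaD strain | buffer or medium = glucose-based CSMM-D restrictive medium | dosing = one concentration, 10 µM final, 0.25% DMSO | schedule = 4 h pre-growth plus 48 h compound exposure, 30 °C | detection = OD615 absorbance reading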

[3] = viability gain of MRP-1-high H69AR cells under doxorubicin, pilot screen, MRP-1 activator project, CellTiter-Glo, duplicate (AID 807;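 active = viability increase at or above a cutoff of the median across tested compounds plus 3 SD, cut at about 8.5% in these data, passing the limit was not always enough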;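 note: compound pretreatment 18-22 h then 72 h combined with doxorubicin; 0% = doxorubicin alone and 100% = vehicle without doxorubicin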); conditions: H69AR viability with doxorubicin, CellTiter-Glo luminescence; at 10 µM; hits give high values
[4] = growth suppression of beta-catenin knockout HCT116, pilot screen, human colon tumor cells (AID 823;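 active = cell viability at or below a set limit in both duplicate runs, the limit being the all-compound median minus 4 SD, cut at about 23% in these data, passing the limit was not always enough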;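 note: 0% = wells killed by 20 µM Hyamine and 100% = untreated DMSO cell wells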); conditions: CellTiter-Glo, 60 h, at 10 µM, hits give low values
[5] = growth suppression of PTEN-deleted HCT116, pilot screen, cell-based, HCT116 clonal line, CellTiter-Glo (AID 824); conditions: 60 h, at 10 µM, hits give low values;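 note: 0% = 20 µM Hyamine control and 100% = vehicle cell control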
[6] = inhibitors of the yeast RAM network, pilot screen, dse1pr::URA3 reporter, 5-FOA selection (AID 869;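 active = inhibition over a set limit, the all-compound mean plus 3 SD, in both replicate runs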;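 note: 0% = DMSO wells with no growth and 100% = 10 µM 1-NA-PP1 with full growth; RAM network block rescues cells from 5-FOA so hits raise OD615 growth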); conditions: S. cerevisiae dse1pr::URA3 5-FOA growth, OD615, 2 d; at 10 µM; hits give high values; strain carries analog-sensitive mutant Cbk1 kinase
[7] = RAM signaling pathway blockade in yeast – S. cerevisiae, Pdr1DBD-CYC8 efflux-inhibited sensitized strain, primary screen (AID 1298;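 active = RAM network inhibition above 8.4% in each of two replicates, 3 SD over the compound average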;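 note: 0% = DMSO untreated cells without growth and 100% = 10 µM 1-NA-PP1 full growth; higher means more yeast growth rescued from 5-FOA killing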); conditions: S. cerevisiae cbk1-as DSE1-URA3 strain, 5-FOA growth OD615, 2 d; at 50 µM; hits give high values

Cn1c(NC(=O)c2ccc(Cl)cc2Cl)cc(=O)n(C)c1=O
inactive: growth inhibition [1] -4.17% | growth inhibition [2] 0.265% | viability increase [3] -2.37% | viability [4] 98.7% | viability [5] 90.8% | inhibition [6] 0.95% | RAM network inhibition [7] -0.2%

Cc1ccc(C2CC(c3cccc(C)c3)n3nc(N)nc3N2)cc1 (configuration not stated)
inactive: growth inhibition [1] -0.275% | growth inhibition [2] 16.7% | viability increase [3] -3.52% | viability [4] 89.6% | viability [5] 81% | inhibition [6] 1.81% | RAM network inhibition [7] 1.43%

Cc1ccc2c(c1)NC(=O)C(CC(=O)O)O2 (configuration not stated)
inactive: growth inhibition [1] 2.33% | growth inhibition [2] 0.555% | viability increase [3] -0.27% | viability [4] 103% | viability [5] 99.7% | inhibition [6] 1.48% | RAM network inhibition [7] 4.69%

CCS(=O)(=O)NCCc1csc(-c2cccnc2)n1
inactive: growth inhibition [1] -1.29% | growth inhibition [2] -6.54% | viability increase [3] -0.37% | viability [4] 102% | viability [5] 102% | inhibition [6] 2.48% | RAM network inhibition [7] 6.14%

O=C(Nc1ccc(N2CCCC2)c(Cl)c1)c1ccc(Br)o1
inactive: growth inhibition [1] 3.44% | growth inhibition [2] 17% | viability increase [3] -4.13% | viability [4] 78.2% | viability [5] 79.2% | inhibition [6] 0.885% | RAM network inhibition [7] 3.68%

CCCSc1nc2c(c(=O)n1CC)SC(C)C2 (configuration not stated)
inactive: growth inhibition [1] -2.71% | growth inhibition [2] -13% | viability increase [3] -2.02% | viability [4] 105% | viability [5] 88.5% | inhibition [6] 1.4% | RAM network inhibition [7] 2.48%

O=C(CC1(O)C(=O)Nc2ccccc21)c1ccccc1 (configuration not stated)
inactive: growth inhibition [1] 1.47% | growth inhibition [2] -8.37% | viability increase [3] -3.28% | viability [4] 92.2% | viability [5] 96.7% | inhibition [6] 0.055% | RAM network inhibition [7] -1.83%

CC(C)CCNC(=O)C1C2C=CC3(CN(Cc4ccccc4Cl)C(=O)C13)O2 (configuration not stated)
inactive: growth inhibition [1] -8.87% | growth inhibition [2] -13.5% | viability increase [3] -3.35% | viability [4] 103% | viability [5] 98.3% | inhibition [6] 0.82% | RAM network inhibition [7] 8.03%

CC1CCCCC1NC(=O)c1ccc(CNc2c(N3CCCC3)c(=O)c2=O)cc1 (configuration not stated)
inactive: growth inhibition [1] -2.63% | growth inhibition [2] 8.32% | viability increase [3] -0.12% | viability [4] 96.7% | viability [5] 90.8% | inhibition [6] 1.01% | RAM network inhibition [7] 0.72%

O=C(NCCO)c1ccc2[nH]c3c(c2c1)CCCC3
inactive: growth inhibition [1] -12.1% | growth inhibition [2] -18.9% | viability increase [3] -0.28% | viability [4] 98.9% | viability [5] 96.1% | inhibition [6] 1.46% | RAM network inhibition [7] 4.19%

O=C(Nc1ccc(N2CCCCC2)cc1)c1cncc(Br)c1
inactive: growth inhibition [1] 5.98% | growth inhibition [2] 15.3% | viability increase [3] -4.57% | viability [4] 100% | viability [5] 96.8% | inhibition [6] 1.98% | RAM network inhibition [7] 5.26%

CCOC(=O)C1CCCN(C(=O)Cn2sc3nc(C)cc(C)c3c2=O)C1 (configuration not stated)
inactive: growth inhibition [1] 18.4% | growth inhibition [2] 29.4% | viability increase [3] -8.04% | inhibition [6] 1.51% | RAM network inhibition [7] 2.71%
active: viability [4] 3.38% | viability [5] 12.6%

CC1CCN(C(=O)CNC(=O)Cn2ccc3ccccc3c2=O)CC1
inactive: growth inhibition [1] -9.29% | growth inhibition [2] -0.685% | viability increase [3] -1.73% | viability [4] 98.2% | viability [5] 94.1% | inhibition [6] 0.755% | RAM network inhibition [7] 1.67%

CC1=CCC2C(=O)N(c3ccc(C)c(Br)c3)C(=O)C2C1 (configuration not stated)
inactive: growth inhibition [1] 5.96% | growth inhibition [2] -0.835% | viability increase [3] 0.55% | viability [4] 99.5% | viability [5] 95.4% | inhibition [6] 0.08% | RAM network inhibition [7] 0%

Clc1ccccc1N1CCN(c2ncnc3nc[nH]c23)CC1
inactive: growth inhibition [1] 7.42% | growth inhibition [2] -4.18% | viability increase [3] -1.4% | viability [4] 95% | viability [5] 95.7% | inhibition [6] 4.08% | RAM network inhibition [7] 5.77%

Cc1ccc(CC2S/C(=C(/C#N)C(=O)NCc3ccco3)N(c3ccccc3)C2=O)cc1 (configuration not stated)
inactive: growth inhibition [1] 1.42% | growth inhibition [2] 2.41% | viability increase [3] -7.76% | viability [4] 45% | viability [5] 60.6% | inhibition [6] 0.44% | RAM network inhibition [7] 1.64%

CC(=O)Nc1ccc(S(=O)(=O)Nc2cccc(C(=O)NC(C)(C)C)c2)cc1
inactive: growth inhibition [1] -5.5% | growth inhibition [2] -5.24% | viability increase [3] -1.14% | viability [4] 92.1% | viability [5] 88.2% | inhibition [6] 1.53% | RAM network inhibition [7] 6.92%

Cc1cc2ccccc2n1CCNC(=O)COc1ccccc1
inactive: growth inhibition [1] -3.44% | growth inhibition [2] 11.8% | viability increase [3] -0.8% | viability [4] 99.2% | viability [5] 94.2% | inhibition [6] 2.31% | RAM network inhibition [7] 8.38%

O=C(c1ccc(CS(=O)(=O)c2ccc(Br)cc2)o1)N1CCN(c2ncccn2)CC1
inactive: growth inhibition [1] -4.05% | growth inhibition [2] -7.28% | viability increase [3] -4.3% | viability [4] 86.2% | viability [5] 96% | inhibition [6] 1.94% | RAM network inhibition [7] 3.64%

O=C(NCC1CCCO1)c1ccc2c(c1)C(=O)N(C1CCCCC1)C2=O (configuration not stated)
inactive: growth inhibition [1] -10.7% | growth inhibition [2] -6.06% | viability increase [3] 1.19% | viability [4] 100% | viability [5] 91.5% | inhibition [6] 3.77% | RAM network inhibition [7] 3.57%

O=C(NC(C(=O)c1ccccc1)N1CCCCC1)c1ccccc1 (configuration not stated)
inactive: growth inhibition [1] -8.09% | growth inhibition [2] -3.47% | viability increase [3] -2.31% | viability [4] 91.2% | viability [5] 98% | inhibition [6] -0.65% | RAM network inhibition [7] 1.67%

COc1ccc(CCNc2oc(-c3ccc(C)cc3)nc2C#N)cc1OC
inactive: growth inhibition [1] -10.8% | growth inhibition [2] -13.3% | viability increase [3] -0.33% | viability [4] 95.8% | viability [5] 104% | inhibition [6] 0.67% | RAM network inhibition [7] -0.47%

CC(CCCC(C)(C)O)NCCO (configuration not stated)
inactive: growth inhibition [1] -9.36% | growth inhibition [2] -4.3% | viability increase [3] 1.25% | viability [4] 102% | viability [5] 106% | inhibition [6] 2.67% | RAM network inhibition [7] -0.17%

COc1ccc(S(=O)(=O)n2nc(-c3cc(OC)c(OC)c(OC)c3)cc2N)cc1OC
inactive: growth inhibition [1] -12% | growth inhibition [2] 12.7% | viability increase [3] -3.64% | viability [4] 56.3% | viability [5] 74.8% | inhibition [6] 0.16% | RAM network inhibition [7] 5.52%

CCOC(=O)N1CCN(C(=O)c2oc3ccc(S(=O)(=O)N4CCCCCC4)cc3c2C)CC1
inactive: growth inhibition [1] -9.38% | growth inhibition [2] -0.595% | viability increase [3] -4.29% | viability [4] 59.3% | viability [5] 71.1% | inhibition [6] -0.805% | RAM network inhibition [7] 1.63%

COc1ccc(N(CC(=O)NC2CCCCC2)S(=O)(=O)c2cccnc2)cc1
inactive: growth inhibition [1] -2.11% | growth inhibition [2] 3.61% | viability increase [3] -1.68% | viability [4] 99.6% | viability [5] 105% | inhibition [6] 1.57% | RAM network inhibition [7] 2.86%

CC(C)=C1C2C=CC1C(C(=O)Nc1cc(C)ccc1C)C2C(=O)O (configuration not stated)
inactive: growth inhibition [1] -14.6% | growth inhibition [2] -12.2% | viability increase [3] -4.28% | viability [4] 87.4% | viability [5] 85.8% | inhibition [6] 1.78% | RAM network inhibition [7] 6.92%

COc1ccc(C)cc1NC(=O)CSc1nnc(-c2ccc(C)cc2)o1
inactive: growth inhibition [1] -8.71% | growth inhibition [2] 30.3% | viability increase [3] 1.15% | viability [4] 91.9% | viability [5] 86.8% | inhibition [6] 2.09% | RAM network inhibition [7] 5.49%

CC1CSc2nnc(CCc3ccccc3)n21 (configuration not stated)
inactive: growth inhibition [1] 2.06% | growth inhibition [2] -7.96% | viability increase [3] -2.61% | viability [4] 107% | viability [5] 89.2% | inhibition [6] 0.37% | RAM network inhibition [7] -0.11%

CC(=O)c1ccc(OCC(O)CN2CCOCC2)cc1 (configuration not stated)
inactive: growth inhibition [1] -11.4% | growth inhibition [2] 10.1% | viability increase [3] 0.28% | viability [4] 103% | viability [5] 90.7% | inhibition [6] 2.42% | RAM network inhibition [7] 0.84%

Cc1ccc(O)c(C(=O)CC(=O)c2cccc(F)c2)c1
active: growth inhibition [1] 35.8% | growth inhibition [2] 50%
inactive: viability increase [3] -7.04% | viability [4] 40.6% | viability [5] 47.4% | inhibition [6] -0.695% | RAM network inhibition [7] -1.45%

COc1ccc2occ(C(=O)c3ccc(N=C(C)N(C)C)cc3)c2c1
inactive: growth inhibition [1] -7.86% | growth inhibition [2] -16.5% | viability increase [3] -1.53% | viability [4] 58.4% | viability [5] 70.1% | inhibition [6] 1.21% | RAM network inhibition [7] 0.89%

CCCCn1c(C(C)NC(=O)CCC)nc2ccccc21 (configuration not stated)
inactive: growth inhibition [1] -1.25% | growth inhibition [2] -0.375% | viability increase [3] 1.35% | viability [4] 86.2% | viability [5] 91% | inhibition [6] 0.88% | RAM network inhibition [7] 7.23%

O=C(OCCOCCN=C1NS(=O)(=O)c2ccccc21)C1CC(=O)N(c2ccccc2)C1 (configuration not stated)
inactive: growth inhibition [1] 4.05% | growth inhibition [2] 5.13% | viability increase [3] -1.16% | viability [4] 100% | viability [5] 87.3% | inhibition [6] 2.11% | RAM network inhibition [7] 1.23%

O=C(O)CSc1cccc2cccc(C(=O)O)c12
inactive: growth inhibition [1] -0.49% | growth inhibition [2] 4.41% | viability increase [3] -2.27% | viability [4] 105% | viability [5] 101% | inhibition [6] 1.54% | RAM network inhibition [7] 1.15%

O=C(CSc1nnc(-c2cccnc2)n1Cc1ccco1)c1ccc(Br)cc1
inactive: growth inhibition [1] 1.25% | growth inhibition [2] 32.4% | viability increase [3] -1.99% | viability [4] 79.9% | viability [5] 86.8% | inhibition [6] 0.005% | RAM network inhibition [7] 10%
